ChEMBL document CHEMBL3286234, “Synthesis, Characterization, and in Vitro Evaluation of a New TSPO-Selective Bifunctional Chelate Ligand” (ACS Med Chem Lett, 2014)
Activity calls are given as the source filed them. No cut-off for these calls is given here.

Legend:
C6 [1] = experiment: Cell cycle arrest in rat C6 cells at 10 uM after 24 hrs by propidium iodide staining based flow cytometry; format: functional
Summary of the method: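 C6 glioma cells exposed to 10 μM for 24 h, then cell cycle histograms recorded by flow cytometry. Untreated cells served as control.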

C6 [2] = experiment: Cell cycle arrest in rat C6 cells assessed as proportion of cells at G0/G1 phase at 0.3 uM after 72 hrs by propidium iodide staining based flow cytometry (reference value: 54.94%); format: functional
C6 [3] = experiment: Cell cycle arrest in rat C6 cells assessed as proportion of cells at S phase at 0.3 uM after 72 hrs by propidium iodide staining based flow cytometry (reference value: 11.15%); format: functional
Translocator protein = Translocator protein (Rattus norvegicus, UniProt P16257); experiment: Displacement of [3H]PK11195 from TSPO in rat C6 cell membrane after 90 mins by radioligand binding assay; format: cell membranes
Summary of the method: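 Affinity for TSPO was measured on membrane extracts of C6 glioma cells and reported as Ki (nM).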

A2780cisR [4] = experiment: Resistance factor, ratio of IC50 for human A2780cisR cells to IC50 for cisplatin-sensitive human A2780 cells; format: functional
C6 [5] = experiment: Cell cycle arrest in rat C6 cells assessed as proportion of cells at G2/M phase at 0.3 uM after 72 hrs by propidium iodide staining based flow cytometry (reference value: 28.02%); format: functional
C6 [6] = experiment: Cell cycle arrest in rat C6 cells assessed as proportion of cells at sub-G1 phase at 0.3 uM after 72 hrs by propidium iodide staining based flow cytometry (reference value: 5.89%); format: functional
A2780 = experiment: Cytotoxicity against cisplatin-sensitive human A2780 cells assessed as inhibition of cell viability after 72 hrs by MTT assay; format: functional, cell-based; details: A2780, 72 h
Summary of the method: (§1)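 Cells treated across 0.05 to 100 μM and incubated 72 h at 37 °C; IC50 in μM.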

[7] = Induction of single strand breaks in supercoiled pET plasmid DNA (unknown origin) at 0.5 to 10 uM pretreated for 2 hrs by agarose gel electrophoresis in presence of CuCl2 and GSH
Summary of the method: (§2)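 Compound preincubated 2 h with CuCl2 (5 equiv) and GSH (50 equiv), then reacted with pET plasmid DNA for 1 h at 37 °C at 0.5, 1, 2 or 10 μM. Forms I, II and III resolved on 1% agarose gel stained with ethidium bromide. Controls were untreated DNA and CuCl2 plus GSH alone.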

C6 [8] = experiment: Induction of mitochondrial and nuclear structure modification in rat C6 cells assessed as fragmented nuclei and mitochondria at 10 uM after 24 hrs by MitoTracker Red/DAPI staining based fluorescence microscopy; format: functional, cell-based
Summary of the method: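 C6 glioma cells exposed at 10 μM for 24 h, then stained with MitoTracker Red for mitochondria and DAPI for nuclei. Morphology assessed with a digital imaging system. Untreated cells served as control.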

[9] = Induction of double strand breaks in supercoiled pET plasmid DNA (unknown origin) at 10 uM pretreated for 2 hrs by agarose gel electrophoresis in absence of CuCl2
Summary of the method: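 Compound at 10 μM, without CuCl2, incubated with pET plasmid DNA. Supercoiled, open circular and linear forms resolved on 1% agarose gel stained with ethidium bromide.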

C6 [10] = experiment: Antiproliferative activity in rat C6 cells assessed as proportion of cells with depolarized mitochondrial membrane potential at 10 uM after 24 hrs by JC-1 staining based flow cytometry (reference value: 0.21%); format: functional
[11] = Induction of double strand breaks in supercoiled pET plasmid DNA (unknown origin) at 0.5 to 10 uM pretreated for 2 hrs by agarose gel electrophoresis in presence of CuCl2 and GSH; summary of the method: as §2
C6 [12] = experiment: Cytotoxicity against rat C6 cells overexpressing TSPO assessed as inhibition of cell viability after 72 hrs by MTT assay; format: functional, cell-based; details: C6, 72 h
Summary of the method: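 Cells exposed to drug over 0.05 to 100 μM at 37 °C for 72 h; IC50 reported.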

A2780cisR [13] = experiment: Cytotoxicity against human A2780cisR cells assessed as inhibition of cell viability after 72 hrs by MTT assay; format: functional, cell-based; summary of the method: as §1
[14] = Induction of double strand breaks in supercoiled pET plasmid DNA (unknown origin) at 10 uM pretreated for 2 hrs by agarose gel electrophoresis in presence of CuCl2 and GSH
Summary of the method: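 Ligand (0.5, 1, 2 or 10 μM) preincubated 2 h with CuCl2 (5 equiv) and GSH (50 equiv), then reacted with pET plasmid for 1 h at 37 °C. Products separated on 1% agarose gel stained with ethidium bromide and scored as supercoiled (I), open circular (II) and linear (III) forms.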

Chain of Translocator protein (P16257 whole entry, looked up): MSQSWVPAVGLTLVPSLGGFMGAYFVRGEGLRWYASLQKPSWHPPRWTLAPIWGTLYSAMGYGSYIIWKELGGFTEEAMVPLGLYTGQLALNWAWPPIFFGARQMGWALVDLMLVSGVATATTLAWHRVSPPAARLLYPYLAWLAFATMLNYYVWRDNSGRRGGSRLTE

| SMILES | Activity (C6 [1]) | Activity (C6 [2]) [%] | Activity (C6 [3]) [%] | Ki (Translocator protein) [nM] | Ratio IC50 (A2780cisR [4]) | Activity (C6 [5]) [%] | Activity (C6 [6]) [%] | IC50 (A2780) [µM] | Activity [7] | Activity (C6 [8]) | Activity [9] | Activity (C6 [10]) [%] | Activity [11] | IC50 (C6 [12]) [µM] | IC50 (A2780cisR [13]) [µM] | Activity [14] |
| --- | --- | --- | --- | --- | --- | --- | --- | --- | --- | --- | --- | --- | --- | --- | --- | --- |
| CCCN(CCC)C(=O)Cc1c(-c2ccc(Cl)cc2)nc2c(NC(=O)CN(Cc3ccccn3)Cc3ccccn3)cccn12 | inactive | 49.07 | 13.18 | 239 | 1.02 | 28.69 | 9.06 | 9.02 | inactive | Active | inactive | 2.47 | Active | 0.27 | 9.21 |  |
| CCCN(CCC)C(=O)Cc1c(-c2ccc(Cl)cc2)nc2c(N)cccn12 |  |  |  | 1.6 |  |  |  |  |  |  |  |  |  | 19.7 |  | inactive |
